In paper PMC3821739 (Organic & biomolecular chemistry, 2013):
Read-outs that look alike come from different tables or passages of the source.

Experiments:
[1] = tested on: RRE; conditions: cited from earlier work
[2] = target: stem B deleted RNA; assay: Dot blot assay with RRE IIB variant stem B deleted RNA; type: binding, HIV-1
[3] = tested on: RRE IIB DNA; assay: Dot blot assay with DNA of the same RRE IIB sequence; type: binding, HIV-1
[4] = tested on: loop A/B/bulge A deleted RNA; assay: Dot blot assay with RRE IIB variant loop A/B/bulge A deleted RNA; type: binding, HIV-1
[5] = target: loop B/bulge A deleted RNA; assay: Dot blot assay with RRE IIB variant loop B/bulge A deleted RNA; type: binding, HIV-1
[6] = tested on: stem A/loop A deleted RNA; assay: Dot blot assay with RRE IIB variant stem A/loop A deleted RNA; type: binding, HIV-1
[7] = tested on: loop A(A-G)/B/bulge A deleted RNA; assay: Dot blot assay with RRE IIB variant loop A; type: binding, HIV-1
[8] = target: HIV-1 RRE IIB RNA; assay: Dot blot assay, dissociation constant with wild-type RRE IIB RNA; type: binding; conditions: for loss of binding affinity compared to BPBA1: RRE IIB
[9] = tested on: hexaloop RNA; assay: Dot blot assay with RRE IIB variant hexaloop RNA; type: binding, HIV-1
[10] = tested on: RRE IIB; assay: RNase protection; type: binding, HIV-1; conditions: on ice
Method in brief: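 5′-³²P-labelled RRE-IIB (10 nM) mixed with unlabelled RRE-IIB (200 nM), refolded at 95 °C for 3 min, then snap-cooled on ice. Test compound added in 10 mM Tris pH 7, 100 mM KCl, 10 mM MgCl₂, then 4 hr on ice. Digestion on ice: RNase V1 0.002 U for 10 min; T1 1 U or A 20 ng for 1 hr. Stopped by precipitation, run on 12% urea PAGE with an alkaline-hydrolysis ladder, autoradiography.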

[11] = target: HIV-1 RRE IIB RNA; conditions: read-out: binding affinity (Kd) of hit BPBA; dot blot; cited from earlier work

For `NC[C@@H]1O[C@H](O[C@H]2[C@@H](O)[C@H](O[C@@H]3[C@@H](O)[C@H](N)C[C@H](N)[C@H]3O[C@H]3O[C@H](CN)[C@@H](O)[C@H](O)[C@H]3N)O[C@@H]2CO)[C@H](N)[C@@H](O)[C@@H]1O` [neomycin B], the “binding to RRE” value [1] is given as “submicromolar”.
In the case of (WKK)2*KBBAYWY [BPBA1], the Kd [2] is reported as 3.7 µM, the “selectivity toward RNA over DNA” value ([3]; RRE IIB RNA versus RRE IIB DNA) is reported as 23 fold and the Kd ([3]; read-out: dissociation constant) is reported as 31.8 ± 6.6 µM. For the same molecule, the “loss in binding affinity / selectivity relative to RRE IIB” value [4] was > 75 fold, the Kd [5] was 8.7 µM and the “lower affinity relative to RRE IIB” value [5] was 6 fold. The “lower affinity relative to RRE IIB” value [6] was > 10 fold, the “lower affinity relative to RRE IIB” value [7] was > 10 fold and the Kd ([8]; read-out: observed Kd in the presence of competing tRNA, 10-fold molar excess of bacterial tRNA relative to RRE IIB) was 2.1 µM. For the same molecule, the “increase of Kd compared to the wild type” value [9] was ~ 3 fold, the “protection of RRE IIB from cleavage by RNase A” value ([10]; BPBA1 up to 20 µM) was “visibly protected U7, C21, and U36” and the “protection of RRE IIB from cleavage by RNase T1” value ([10]; BPBA1 up to 20 µM) was “no noticeable changes in band intensity”. For the same molecule, the “protection of RRE IIB from cleavage by RNase V1” value ([10]; region A16 through G19, BPBA1 0.2 µM to 20 µM) was “concentration dependent protection” and the Kd [11] was 1.4 µM.
In the case of Ac(WKK)*KBBAYWY [LPBA3], the “loss of binding affinity compared to BPBA1” value (“loss … compared to BPBA1” for short) [8] is reported as > 50 fold.
For WKKGKBBAYWY [LPBA1], the “loss … compared to BPBA1” value [8] was > 50 fold.
In the case of WKKGKBBAYWYWKK [LPBA5], the “loss … compared to BPBA1” value [8] is reported as “at least 5 fold”.
With WKKWKKGKBBAYWY [LPBA4] the “loss … compared to BPBA1” value [8] was “at least 5 fold”.
